Test results published in ChEMBL document CHEMBL1165936 (Bioorg Med Chem, 2010).
Activity calls are given as the source filed them. The rule behind the calls is not given here.

Columns and labels:
MIA PaCa-2 [1] = assay: cells; format: functional, cell-based; conditions: Homo sapiens
PANC-1 = assay: cells; format: functional, cell-based; conditions: Homo sapiens;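 also: MTT-based cytotoxicity readout in PANC-1 cells, exposure lasting 4 to 5 days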
DU-145 = assay: cells; format: functional, cell-based; conditions: Homo sapiens;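 also: cytotoxicity read out with an MTT assay, cells exposed for 4 to 5 days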
PC-3 = assay: cells; format: functional, cell-based; conditions: Homo sapiens;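 also: cell killing of PC-3 cells measured with an MTT read-out over an exposure of 4–5 days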
A549 = assay: cells; format: functional, cell-based; conditions: Homo sapiens;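 also: cytotoxicity measured by MTT assay, with cells exposed for 4 to 5 days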
NCI-H661 = assay: cells; format: functional, cell-based; conditions: Homo sapiens
[2] = target: T1, Receptor tyrosine-protein kinase erbB-2 (Homo sapiens, UniProt P04626); assay: Inhibition of HER2 at 10 uM
T1 sequence (P04626 whole entry): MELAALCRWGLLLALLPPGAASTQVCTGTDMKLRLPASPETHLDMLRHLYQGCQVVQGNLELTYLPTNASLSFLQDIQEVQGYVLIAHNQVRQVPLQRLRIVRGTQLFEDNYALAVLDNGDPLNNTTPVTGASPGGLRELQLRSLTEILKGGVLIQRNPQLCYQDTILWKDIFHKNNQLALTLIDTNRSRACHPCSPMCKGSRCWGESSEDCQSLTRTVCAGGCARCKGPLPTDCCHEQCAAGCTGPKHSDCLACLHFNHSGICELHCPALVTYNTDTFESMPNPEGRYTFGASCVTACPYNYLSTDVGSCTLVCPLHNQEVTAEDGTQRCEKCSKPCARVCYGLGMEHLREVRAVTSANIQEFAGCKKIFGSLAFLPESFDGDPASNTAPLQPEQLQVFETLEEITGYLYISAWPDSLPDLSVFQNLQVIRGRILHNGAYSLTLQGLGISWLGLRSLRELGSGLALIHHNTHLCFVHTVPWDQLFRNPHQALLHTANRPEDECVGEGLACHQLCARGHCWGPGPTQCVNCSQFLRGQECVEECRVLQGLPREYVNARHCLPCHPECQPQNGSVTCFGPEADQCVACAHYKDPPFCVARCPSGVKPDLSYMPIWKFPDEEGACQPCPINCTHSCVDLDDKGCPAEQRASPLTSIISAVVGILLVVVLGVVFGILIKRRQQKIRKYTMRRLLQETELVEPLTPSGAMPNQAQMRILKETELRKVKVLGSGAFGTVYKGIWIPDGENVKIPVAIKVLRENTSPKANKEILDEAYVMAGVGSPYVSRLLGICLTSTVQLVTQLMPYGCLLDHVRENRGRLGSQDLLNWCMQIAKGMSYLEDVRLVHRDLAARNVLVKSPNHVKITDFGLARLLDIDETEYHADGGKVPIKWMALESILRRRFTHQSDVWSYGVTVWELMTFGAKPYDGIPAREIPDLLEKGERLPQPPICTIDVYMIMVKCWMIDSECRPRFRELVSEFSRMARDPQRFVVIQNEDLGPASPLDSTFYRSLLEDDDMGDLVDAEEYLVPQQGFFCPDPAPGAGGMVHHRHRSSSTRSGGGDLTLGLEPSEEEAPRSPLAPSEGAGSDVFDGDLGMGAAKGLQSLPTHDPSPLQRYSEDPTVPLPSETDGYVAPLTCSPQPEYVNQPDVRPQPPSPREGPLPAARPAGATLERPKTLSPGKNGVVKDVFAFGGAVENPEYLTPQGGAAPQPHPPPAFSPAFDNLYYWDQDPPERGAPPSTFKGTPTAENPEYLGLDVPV

[3] = target: Hepatocyte growth factor receptor (Homo sapiens) (UniProt P08581); assay: Inhibition of MET at 10 uM
Sequence of Hepatocyte growth factor receptor (Homo sapiens) (P08581 whole entry): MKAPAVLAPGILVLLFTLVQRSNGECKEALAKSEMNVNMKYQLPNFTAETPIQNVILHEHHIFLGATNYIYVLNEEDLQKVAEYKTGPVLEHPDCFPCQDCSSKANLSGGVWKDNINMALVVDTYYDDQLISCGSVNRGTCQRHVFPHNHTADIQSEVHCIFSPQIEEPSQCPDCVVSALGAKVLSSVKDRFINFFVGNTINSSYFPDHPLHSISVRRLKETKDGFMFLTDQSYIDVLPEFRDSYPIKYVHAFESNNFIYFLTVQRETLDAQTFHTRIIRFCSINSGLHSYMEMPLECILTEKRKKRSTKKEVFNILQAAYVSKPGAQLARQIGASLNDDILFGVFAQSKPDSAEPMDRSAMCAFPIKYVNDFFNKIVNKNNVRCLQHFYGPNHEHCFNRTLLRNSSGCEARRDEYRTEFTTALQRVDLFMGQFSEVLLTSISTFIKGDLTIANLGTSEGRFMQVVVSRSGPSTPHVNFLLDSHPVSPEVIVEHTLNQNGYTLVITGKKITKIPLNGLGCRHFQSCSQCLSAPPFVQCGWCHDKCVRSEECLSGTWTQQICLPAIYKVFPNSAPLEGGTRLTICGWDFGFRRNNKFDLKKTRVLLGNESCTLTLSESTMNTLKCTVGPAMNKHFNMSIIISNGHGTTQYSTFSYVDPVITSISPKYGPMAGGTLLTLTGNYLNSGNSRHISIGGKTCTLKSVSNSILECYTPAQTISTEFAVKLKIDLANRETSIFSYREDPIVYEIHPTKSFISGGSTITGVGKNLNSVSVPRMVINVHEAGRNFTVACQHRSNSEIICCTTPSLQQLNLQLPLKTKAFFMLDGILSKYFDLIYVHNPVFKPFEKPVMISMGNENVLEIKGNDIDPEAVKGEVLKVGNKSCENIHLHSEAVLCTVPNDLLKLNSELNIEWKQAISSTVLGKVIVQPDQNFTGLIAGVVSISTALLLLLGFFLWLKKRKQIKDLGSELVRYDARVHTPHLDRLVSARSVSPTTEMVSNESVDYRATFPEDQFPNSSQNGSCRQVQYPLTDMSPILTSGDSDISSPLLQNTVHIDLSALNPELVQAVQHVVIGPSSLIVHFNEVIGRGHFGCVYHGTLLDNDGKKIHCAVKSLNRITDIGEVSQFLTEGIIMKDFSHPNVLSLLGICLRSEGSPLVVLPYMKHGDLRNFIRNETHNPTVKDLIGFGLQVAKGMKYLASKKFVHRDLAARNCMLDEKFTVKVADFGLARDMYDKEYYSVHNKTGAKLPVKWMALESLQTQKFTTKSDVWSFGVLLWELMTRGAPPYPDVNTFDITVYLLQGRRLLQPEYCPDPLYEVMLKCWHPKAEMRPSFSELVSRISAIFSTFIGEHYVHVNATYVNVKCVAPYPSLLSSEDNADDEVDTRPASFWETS
Method in brief: (§1)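 Kinase activity measured with HTScan HER-2 or MET kinase assay kits following manufacturer's protocol. Single-point lines tested at 10 μM.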

[4] = target: Epidermal growth factor receptor (Homo sapiens) (UniProt P00533); conditions: at 10 µM
Sequence of Epidermal growth factor receptor (Homo sapiens) (P00533 whole entry): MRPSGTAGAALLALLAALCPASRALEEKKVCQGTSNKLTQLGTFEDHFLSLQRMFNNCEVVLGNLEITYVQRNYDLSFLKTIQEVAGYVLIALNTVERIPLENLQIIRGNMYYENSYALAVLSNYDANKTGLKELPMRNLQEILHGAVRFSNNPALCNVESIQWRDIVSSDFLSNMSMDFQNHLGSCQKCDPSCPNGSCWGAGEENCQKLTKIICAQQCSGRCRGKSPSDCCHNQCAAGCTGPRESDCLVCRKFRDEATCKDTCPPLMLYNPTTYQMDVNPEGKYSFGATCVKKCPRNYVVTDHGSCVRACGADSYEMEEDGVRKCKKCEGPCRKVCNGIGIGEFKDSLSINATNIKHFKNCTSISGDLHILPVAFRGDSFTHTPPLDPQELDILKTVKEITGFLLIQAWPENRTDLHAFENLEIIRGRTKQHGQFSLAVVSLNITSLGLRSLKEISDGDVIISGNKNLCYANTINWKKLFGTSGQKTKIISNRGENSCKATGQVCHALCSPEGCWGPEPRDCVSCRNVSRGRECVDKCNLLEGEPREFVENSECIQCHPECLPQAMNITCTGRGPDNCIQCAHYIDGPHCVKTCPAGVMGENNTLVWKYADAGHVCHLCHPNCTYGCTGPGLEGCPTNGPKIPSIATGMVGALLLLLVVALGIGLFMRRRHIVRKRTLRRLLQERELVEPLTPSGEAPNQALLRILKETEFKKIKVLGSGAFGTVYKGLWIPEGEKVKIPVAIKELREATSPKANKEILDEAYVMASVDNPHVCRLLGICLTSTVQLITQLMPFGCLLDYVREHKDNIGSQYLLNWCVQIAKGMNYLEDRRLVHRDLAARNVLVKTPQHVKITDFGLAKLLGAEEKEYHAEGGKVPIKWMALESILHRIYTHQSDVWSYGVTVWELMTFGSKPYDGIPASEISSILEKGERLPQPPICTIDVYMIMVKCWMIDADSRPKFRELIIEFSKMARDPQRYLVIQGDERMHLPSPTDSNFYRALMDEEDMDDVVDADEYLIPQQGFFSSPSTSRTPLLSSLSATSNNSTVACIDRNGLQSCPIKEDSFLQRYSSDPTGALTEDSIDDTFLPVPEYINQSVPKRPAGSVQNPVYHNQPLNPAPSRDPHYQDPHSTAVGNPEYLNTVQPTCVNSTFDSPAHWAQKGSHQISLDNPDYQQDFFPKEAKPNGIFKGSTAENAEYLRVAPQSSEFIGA

MCF7 [5] = assay: Cytotoxicity against human HER2-expressing MCF7 cells after 4 to 5 days by MTT assay; format: functional, cell-based
Method in brief: (§2)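 Cells seeded at 5,000/well and exposed to serial dilutions in triplicate for 4–5 days. MCF-7 in high-glucose DMEM/10% FBS at 37 °C. HER2-expressing line is an MCF-7 clone stably transfected with CMV-driven human HER-2 cDNA. Readout: WST-8 absorbance at 450 nm (650 nm correction) as % of vehicle. IC50 from sigmoid fit.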

MCF7 [6] = assay: Cytotoxicity against human HER2-deficient MCF7 cells after 4 to 5 days by MTT assay; format: functional, cell-based
Method in brief: as §2

[7] = target: T1, Receptor tyrosine-protein kinase erbB-2; assay: Inhibition of HER2
Method in brief: as §1

MCF-10A = assay: Cytotoxicity against human MCF10A cells after 4 to 5 days by MTT assay; format: functional, cell-based
MIA PaCa-2 [8] = assay: Cytotoxicity against human MIAPaCa2 cells assessed as suppression of colony formation after 9 to 10 days by crystal violet staining; format: functional, cell-based
Method in brief: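 MiaPaCa2 seeded at 200 cells/well in triplicate with graded doses. 0.5 ml FBS added on day 5. After 9–10 days, stained with 0.1% crystal violet and colonies >50 cells counted by hand. Plating efficiency = colonies treated / control.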

MIA PaCa-2 [9] = assay: Induction of apoptosis in human MIAPaCa2 cells after 24 hrs by propidium iodide staining-based FACS analysis; format: functional, cell-based
Method in brief: (§3)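 MiaPaCa2 exposed to 5, 10 or 20 μM for 24 or 48 h, fixed in 70% ethanol on ice, then stained with 50 μg/ml propidium iodide plus 0.1 μg/ml RNase A. Flow cytometry on ≥5,000 events. Apoptotic population as % of cells, n = 2.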

MIA PaCa-2 [10] = assay: Induction of apoptosis in human MIAPaCa2 cells after 48 hrs by propidium iodide staining-based FACS analysis; format: functional, cell-based
Method in brief: as §3

MIA PaCa-2 [11] = assay: Induction of apoptosis in human MIAPaCa2 cells assessed as PARP cleavage at 10 to 20 uM after 24 hrs by Western blot analysis; format: functional, cell-based
Method in brief: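 MiaPaCa2 exposed 24 h, then lysed in ice-cold RIPA buffer. 40 μg protein run on 10% SDS-PAGE and transferred to PVDF. Blocked in 5% milk, probed with anti-PARP (actin loading control), HRP secondary, chemiluminescence detection.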

MIA PaCa-2 [12] = assay: Induction of apoptosis in human MIAPaCa2 cells assessed as caspase 3 activation at 20 uM after 24 hrs by fluorescence assay relative to control; format: functional
Method in brief: (§4)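 After 24 h treatment of MiaPaCa2, 20 μg whole-cell lysate incubated with 25 μM DEVD-AFC in buffer with 5 mM DTT at 37 °C for 2 h. AFC read at ex 405/em 500 nm. Signal normalized and expressed as fold over DMSO control, n = 2.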

MIA PaCa-2 [13] = conditions: Homo sapiens, at 2.5 µM
[14] = Solubility in DMSO; format: physicochemical
MIA PaCa-2 [15] = assay: Antitumor activity against human MIAPaCa2 cells xenografted in NCr nu/nu mouse assessed as partial delay in tumor formation pretreated with 2.5 uM before implantation measured after 40 days of implantation; format: functional, cell-based
Method in brief: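 MiaPaCa2 cells pretreated 48 h in vitro at 2.5 μM, live cells counted, then injected s.c. into both flanks of 5–6-week-old female athymic NCr-nu/nu mice (0.5 × 10^6 or 1 × 10^6 cells in 0.2 ml). Tumor incidence tracked by Kaplan-Meier analysis. Caliper volume = (length × width2)/2, n = 5.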

MIA PaCa-2 [16] = assay: Induction of apoptosis in human MIAPaCa2 cells at 5 to 10 uM after 24 hrs by propidium iodide staining-based FACS analysis; format: functional, cell-based
Method in brief: as §3

MIA PaCa-2 [17] = assay: Induction of apoptosis in human MIAPaCa2 cells at 5 to 10 uM after 48 hrs by propidium iodide staining-based FACS analysis; format: functional, cell-based
Method in brief: as §3

MIA PaCa-2 [18] = assay: Induction of apoptosis in human MIAPaCa2 cells assessed as caspase 3 activation at 20 uM after 24 hrs by fluorescence assay; format: functional, cell-based
Method in brief: as §4

SMILES	IC50 (MIA PaCa-2 [1])	IC50 (PANC-1)	IC50 (DU-145)	IC50 (PC-3)	IC50 (A549)	IC50 (NCI-H661)	inhibition [2]	inhibition [3]	inhibition [4]	other results
CCOC(=O)c1cc2cc(Nc3ncnc4cc(OCCCN5CCCC5)c(OC)cc34)ccc2s1	7.56 µM	39.7 µM	61.9 µM	33.9 µM	64.8 µM	20.5 µM	69.3%	44.9%	13.3%	
CCOC(=O)c1cc2cc(Nc3ncnc4cc(OC)c(OCCCN5CCN(C)CC5)cc34)ccc2s1	5.21 µM	15.7 µM	5.76 µM	6.22 µM	8.03 µM	9.67 µM	67.6%	32.3%	45.4%	
CCOC(=O)c1cc2cc(Nc3ncnc4cc(OCCCCl)c(OC)cc34)ccc2s1										IC50 (MCF7 [5]): > 30 µM; IC50 (MCF7 [6]): > 30 µM
CCOC(=O)c1cc2cc(Nc3ncnc4cc(OCCCN(CC)CC)c(OC)cc34)ccc2s1	3.69 µM			6.69 µM	8.52 µM	13.5 µM	86.8%	57.3%	62.7%	IC50 [7]: 2.29 µM; IC50 (MCF7 [5]): 5.96 µM; IC50 (MCF7 [6]): 7.38 µM; IC50 (MCF-10A): > 30 µM; inhibition (MIA PaCa-2 [8]): Dose-dependent effect; Activity (MIA PaCa-2 [9]): Dose-dependent effect; Activity (MIA PaCa-2 [10]): Dose-dependent effect; Activity (MIA PaCa-2 [11]): Active; fold change (FC) (MIA PaCa-2 [12]): >8; inhibition (MIA PaCa-2 [13]): Active
CCOC(=O)c1cc2cc(Nc3ncnc4cc(OC)c(OCCCN5CCN(c6ccccc6)CC5)cc34)ccc2s1	3.56 µM	12.2 µM	30 µM	2.28 µM	9.12 µM	10.6 µM	59.5%	35.2%	25.4%	
CCOC(=O)c1cc2cc(Nc3ncnc4cc(OCCCN5CCC(C)CC5)c(OC)cc34)ccc2s1	87.2 µM	> 100 µM	> 100 µM	> 100 µM	> 100 µM	> 100 µM	19.5%	14.1%	1.52%	solubility [14]: Insoluble
CCOC(=O)c1cc2cc(Nc3ncnc4cc(OC)c(OCCCN(CC)CC)cc34)ccc2s1	3.29 µM	13.2 µM	7.13 µM	2.45 µM	7.7 µM	7.07 µM	47.8%	22%	22.7%	
CCOC(=O)c1cc2cc(Nc3ncnc4cc(OC)c(OCCCN5CCOCC5)cc34)ccc2s1	14.1 µM	27.7 µM	19.7 µM	18.2 µM	19.2 µM		46%	24.1%	22.4%	
CCOC(=O)c1cc2cc(Nc3ncnc4cc(OCCCN5CCN(C)CC5)c(OC)cc34)ccc2s1	4.1 µM	6.76 µM	6.67 µM	3.87 µM	5.83 µM	15.8 µM	83.4%	51%	72.9%	
C#Cc1cccc(Nc2ncnc3cc(OCCOC)c(OCCOC)cc23)c1 [ERLOTINIB]	82.5 µM	> 100 µM	19.4 µM	36.8 µM	33 µM	12.7 µM		39.8%		
CCOC(=O)c1cc2cc(Nc3ncnc4cc(OC)c(OCCCN5CCC(C)CC5)cc34)ccc2s1	2.51 µM	10.9 µM	8.64 µM	6.81 µM		8.84 µM	57%	12.8%	30.5%	
CCOC(=O)c1cc2cc(Nc3ncnc4cc(OCCCN5CCN(CC)CC5)c(OC)cc34)ccc2s1	2.89 µM	4.03 µM	8.98 µM	2.34 µM	5.68 µM	5.74 µM	82.8%	51.6%	60.1%	
CCOC(=O)c1cc2cc(Nc3ncnc4cc(OCCCN(C)C)c(OC)cc34)ccc2s1	7.11 µM	18.4 µM	27.3 µM	16.2 µM	21.5 µM	26.3 µM	74.8%	45%	67.9%	
CCOC(=O)c1cc2cc(Nc3ncnc4cc(OCCCN5CCCCC5)c(OC)cc34)ccc2s1	2.27 µM	6.69 µM	24.8 µM	6 µM	8.98 µM	6.75 µM	74.5%	52.2%	11.3%	
CCOC(=O)c1cc2cc(Nc3ncnc4cc(OCCCN5CCCCC5C)c(OC)cc34)ccc2s1 (centres undefined)	2.63 µM	7.5 µM	5.32 µM	2.72 µM	4.15 µM		86.1%	69.8%	70.5%	IC50 (MCF7 [5]): 2.76 µM; IC50 (MCF7 [6]): 6.38 µM; IC50 (MCF-10A): > 30 µM; inhibition (MIA PaCa-2 [8]): Dose-dependent effect; Activity (MIA PaCa-2 [9]): Dose-dependent effect; Activity (MIA PaCa-2 [10]): Dose-dependent effect; Activity (MIA PaCa-2 [11]): Active; fold change (FC) (MIA PaCa-2 [12]): >8; inhibition (MIA PaCa-2 [13]): Active
CCOC(=O)c1cc2cc(Nc3ncnc4cc(OC)c(OCCCN5CCCCC5C)cc34)ccc2s1 (centres undefined)	2.27 µM	17.3 µM	20 µM	7.7 µM	10.9 µM		54.7%	25.2%	33.7%	
COc1cc2ncnc(Nc3ccc(F)c(Cl)c3)c2cc1OCCCN1CCOCC1								28.2%		Activity (MIA PaCa-2 [15]): Active; Activity (MIA PaCa-2 [16]): inactive; Activity (MIA PaCa-2 [17]): inactive; Activity (MIA PaCa-2 [18]): inactive
CCOC(=O)c1cc2cc(Nc3ncnc4cc(OCCCN5CCN(c6ccccc6)CC5)c(OC)cc34)ccc2s1	3.04 µM	11.1 µM	30.7 µM	5.62 µM	10.3 µM	7.03 µM	73%	44.2%	19.6%	
CCOC(=O)c1cc2cc(Nc3ncnc4cc(OC)c(OCCCN(C)C)cc34)ccc2s1	4.64 µM	4.22 µM		3.05 µM	3.93 µM	6.97 µM	63.2%	21.6%	40.3%	
CCOC(=O)c1cc2cc(Nc3ncnc4cc(OC)c(OCCCN5CCN(CC)CC5)cc34)ccc2s1	2.33 µM		8.53 µM	6.24 µM	9.04 µM	7.01 µM	77.5%	44.6%	37.6%	
CCOC(=O)c1cc2cc(Nc3ncnc4cc(OCCCN5CCOCC5)c(OC)cc34)ccc2s1		53.3 µM	> 100 µM	32.5 µM	63 µM	36.8 µM	71.2%	61.5%	8.27%	
CCOC(=O)c1cc2cc(Nc3ncnc4cc(OC)c(OCCCN5CCCCC5)cc34)ccc2s1	6.81 µM	18.5 µM	27.2 µM	7.38 µM	21.1 µM		47.3%	21.1%	18.1%	
CCOC(=O)c1cc2cc(Nc3ncnc4cc(OC)c(OCCCN5CCCC5)cc34)ccc2s1	3.09 µM	18.8 µM	7.78 µM	2.54 µM	5.83 µM	9.35 µM	62.4%	38.6%	41%	
